Data as given in ChEMBL document CHEMBL1135922, “A common mechanism underlying promiscuous inhibitors from virtual and high-throughput screening” (J Med Chem, 2002).

Assay: Aggregates forming ability by dynamic light scattering(DLS).
In short: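 Compound from 10 mM DMSO stock diluted into filtered KPi (5, 50 or 500 mM); dynamic light scattering at 90° detector angle, 25 °C, argon-ion laser at 514.4 nm (helium-neon 632.8 nm for dyes absorbing at 514.4 nm). Mean particle diameter by cumulant analysis; scattering intensity recorded. Each value from four or more independent measurements.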

SMILES	DLS Concentration [µM]
O=C1C2C(C(=O)N1Nc1ccc([N+](=O)[O-])cc1[N+](=O)[O-])[C@@]1(Cl)C(Cl)=C(Cl)[C@]2(Cl)C1(Cl)Cl (stereo not given in full)	15
O=C1Nc2ccccc2/C1=C/c1ccc(-c2cccs2)s1	20
Nc1c(/N=N/c2ccc(-c3ccc(/N=N/c4cc(S(=O)(=O)O)c5ccccc5c4N)cc3)cc2)cc(S(=O)(=O)O)c2ccccc12	750
COc1ccc2c(c1)CC[C@@H]1[C@@H]2CC[C@]2(C)[C@@H](NCCCc3ccccc3)CC[C@@H]12	100
CC(C)(C)c1cc(/C=C2/C(=O)Nc3ncccc32)cc(C(C)(C)C)c1O	10
CC(C)CC(Oc1ccc(OC(=O)c2cc(-c3ccc(Cl)cc3)nc(-c3ccc(Cl)cc3)c2)cc1)C(=O)O (stereo not given)	50
CC(C)(C)c1ccc(-c2cc(C(=O)O)cc(-c3ccc(Cl)c(Cl)c3)n2)cc1	50
Oc1oc(/C=N/c2ccc(Oc3ccccc3)cc2)c2ccccc12	100
O=C1C(I)=CC(=C(c2cc(I)c(O)c(I)c2)c2ccccc2C(=O)O)C=C1I	10
O=C(O)COc1ccc(/N=N/c2ccc3cc(Br)ccc3c2O)cc1	20
Oc1ccc(/N=N/c2cccc(Br)c2)cc1	500
O=C(O)c1cc(-c2ccc(Cl)cc2)nc(-c2ccc(-c3ccccc3)cc2)c1	80
Oc1ccc(/N=N/c2ccc(Br)cc2)cc1	10
O=C1OC2(c3cc(I)c(O)c(I)c3Oc3c2cc(I)c(O)c3I)c2c(Cl)c(Cl)c(Cl)c(Cl)c21	500
Cc1cc(Cl)cc2c1C(=O)/C(=C1/Sc3cc(Cl)cc(C)c3C1=O)S2	20
OB(O)c1cc2ccccc2s1	100
COc1ccc2c(c1)CC[C@@H]1[C@@H]2CC[C@]2(C)[C@@H](NCCNc3ccc([N+](=O)[O-])cn3)CC[C@@H]12	40
COC1CC[C@@]2(C)[C@@H](CC[C@@H]3[C@@H]2[C@@H](O)C[C@]2(C)[C@@H](NCCN)CC[C@@H]32)C1 (stereo not given in full)	100
O=S(=O)(O)c1cccc2cccc(Nc3ccccc3)c12	1000
C(=C1c2ccccc2-c2ccccc21)C1CCCNC1 (stereo not given)	100

Second part, the compound after the results:

DLS Concentration [µM]	SMILES
10	O=C(N/N=C/c1ccccc1O)C(=O)N/N=C/c1ccccc1O
10	CC(C)c1ccc(/C=C2/C(=O)Nc3ccccc32)cc1
300	Oc1ccc(-c2csc(Nc3ccc(F)cc3F)n2)cc1O
500	CCCCCCC(Oc1ccc(S(=O)(=O)c2ccc(OCc3ccccc3)cc2)cc1)C(=O)O (stereo not given)
15	O=C(Nc1nnc(Sc2nc3cc(Cl)ccc3s2)s1)c1cccs1
500	Cc1ccc(-c2cc(C(=O)O)cc(-c3ccc4ccccc4c3)n2)cc1
50	CCCCc1ccc(-c2cc(C(=O)O)cc(-c3ccc(Cl)cc3)n2)cc1
50	O=C(O)c1cc(-c2ccc(Cl)cc2)nc(-c2ccc(Sc3ccc(Cl)cc3)cc2)c1
40	O=C1Nc2ccccc2/C1=C\c1ccc2c(c1O)CCCC2
30	CN(C)c1ccc(/C=C2/C(=O)Nc3ccccc32)cc1
